# Source: ChEMBL document CHEMBL1121543, “Synthesis of selenium-75 labeled tertiary diamines: new brain imaging agents” (J Med Chem, 1980)
# Assays:
# [1] = system: Rattus norvegicus; assay: Organ distribution in rat muscle 30 minutes after intravenous injection; assay type: ADME, organism-based, Muscle tissue; conditions: in vivo, 0.5 h
# How it was run: (§1)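 Male Sprague-Dawley rats (220-300 g) given 0.2 mL Se-75 labeled compound (0.5-2.0 μCi) iv via femoral vein under light ether anesthesia; killed under ether by heart removal at set times; organs excised and counted in a well counter. Percent dose per organ from comparison with diluted aliquots of injected dose; blood and muscle totals assume 7% and 40% of body weight. Average of two or three rats, with range.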
# [2] = system: Rattus norvegicus; assay: Organ distribution in rat brain 30 minutes after intravenous injection; assay type: ADME, organism-based; conditions: in vivo, 0.5 h; how it was run: as §1
# [3] = system: Rattus norvegicus; assay: Organ distribution in rat blood 30 minutes after intravenous injection; assay type: ADME, organism-based; conditions: in vivo, 0.5 h; how it was run: as §1
# [4] = system: Rattus norvegicus; assay: Organ distribution in rat lung 2 hr after intravenous injection; assay type: ADME, organism-based; conditions: in vivo; how it was run: as §1
# [5] = system: Rattus norvegicus; assay: Organ distribution in rat liver 30 minutes after intravenous injection; assay type: ADME, organism-based; conditions: in vivo, 0.5 h; how it was run: as §1
# [6] = system: Rattus norvegicus; assay: Organ distribution in rat muscle 2 hr after intravenous injection; assay type: ADME, organism-based, Muscle tissue; conditions: in vivo; how it was run: as §1
# [7] = system: Rattus norvegicus; assay: Organ distribution in rat heart 30 minutes after intravenous injection; assay type: ADME, organism-based; conditions: in vivo, 0.5 h; how it was run: as §1
# [8] = system: Rattus norvegicus; assay: Organ distribution in rat kidney 30 minutes after intravenous injection; assay type: ADME, organism-based; conditions: in vivo, 0.5 h; how it was run: as §1
# [9] = system: Rattus norvegicus; assay: Organ distribution in rat brain 2 hr after intravenous injection; assay type: ADME, organism-based; conditions: in vivo; how it was run: as §1
# [10] = system: Rattus norvegicus; assay: Organ distribution in rat blood 2 hr after intravenous injection; assay type: ADME, organism-based; conditions: in vivo; how it was run: as §1
# [11] = system: Rattus norvegicus; assay: Organ distribution in rat heart 2 hr after intravenous injection; assay type: ADME, organism-based; conditions: in vivo; how it was run: as §1
# [12] = system: Rattus norvegicus; assay: Organ distribution in rat liver 2 hr after intravenous injection; assay type: ADME, organism-based; conditions: in vivo; how it was run: as §1
# [13] = system: Rattus norvegicus; assay: Organ distribution in rat kidney 2 hr after intravenous injection; assay type: ADME, organism-based; conditions: in vivo; how it was run: as §1
# [14] = system: Rattus norvegicus; assay: Organ distribution in rat lung 30 minutes after intravenous injection; assay type: ADME, organism-based; conditions: in vivo, 0.5 h; how it was run: as §1
# [15] = system: Rattus norvegicus; assay: Organ distribution in rat kidney 2 minutes after intravenous injection; assay type: ADME, organism-based; conditions: in vivo; how it was run: as §1
# [16] = system: Rattus norvegicus; assay: Organ distribution in rat brain 2 minutes after intravenous injection; assay type: ADME, organism-based; conditions: in vivo; how it was run: as §1
# [17] = system: Rattus norvegicus; assay: Organ distribution in rat heart 2 minutes after intravenous injection; assay type: ADME, organism-based; conditions: in vivo; how it was run: as §1
# [18] = system: Rattus norvegicus; assay: Organ distribution in rat muscle 2 minutes after intravenous injection; assay type: ADME, organism-based, Muscle tissue; conditions: in vivo; how it was run: as §1
# [19] = system: Rattus norvegicus; assay: Organ distribution in rat blood 2 minutes after intravenous injection; assay type: ADME, organism-based; conditions: in vivo; how it was run: as §1
# [20] = system: Rattus norvegicus; assay: Organ distribution in rat lung 2 minutes after intravenous injection; assay type: ADME, organism-based; conditions: in vivo; how it was run: as §1
# [21] = system: Rattus norvegicus; assay: Organ distribution in rat liver 2 minutes after intravenous injection; assay type: ADME, organism-based; conditions: in vivo; how it was run: as §1
# [22] = system: Rattus norvegicus; assay: Organ distribution in rat blood 30 min after intravenous injection; assay type: ADME, organism-based; conditions: in vivo, 0.5 h; how it was run: as §1
Compound,Dose/organ [1] [%],Dose/organ [2] [%],Dose/organ [3] [%],Dose/organ [4] [%],Dose/organ [5] [%],Dose/organ [6] [%],Dose/organ [7] [%],Dose/organ [8] [%],Dose/organ [9] [%],Dose/organ [10] [%],Dose/organ [11] [%],Dose/organ [12] [%],Dose/organ [13] [%],Dose/organ [14] [%],Dose/organ [15] [%],Dose/organ [16] [%],Dose/organ [17] [%],Dose/organ [18] [%],Dose/organ [19] [%],Dose/organ [20] [%],other results
C[N+](C)(C)CC[Se]CC[N+](C)(C)C,9.52,0.06,5.16,0.2,5.74,5.48,0.15,6.01,0.06,0.36,0.05,3.04,2.75,0.63,,,,,,,
C1CN(CC[Se]CCN2CCOCC2)CCO1,14.4,1.53,2.82,0.94,23.2,17.7,0.22,4.03,0.56,2.46,0.18,21.7,3.42,1.79,9.89,3.19,0.45,10.5,3.13,2.77,Dose/organ [21]: 18.3%
CN(C)CC[Se]CCN(C)C,11.8,0.49,,4.74,15.1,15.2,0.81,5.6,0.71,0.53,0.54,12.2,3.92,5.77,9.46,0.49,2.21,14.1,2.82,11.36,Dose/organ [22]: 0.74%; Dose/organ [21]: 12.82%
CC(C)N(CC[Se]CCN(C(C)C)C(C)C)C(C)C,14.2,0.33,1.17,1.11,16,15,0.55,6.19,0.35,1.04,0.3,13.1,2.28,3.44,11.4,0.25,2.35,9.88,2.96,11.2,Dose/organ [21]: 11.9%
C1CCN(CC[Se]CCN2CCCCC2)CC1,13.4,1.49,0.87,0.85,14.3,12,0.89,9.21,1.63,0.65,0.19,15.9,2.89,2.83,7.14,1.09,3.04,7.39,4.58,20,Dose/organ [21]: 12%
